Experimental data from PubChem BioAssay AID624010 (Broad Institute, 2012).

Target: Scavenger receptor class B member 1 (Mus musculus) (UniProt Q61009)
Assay: HDL cholesteryl ester uptake inhibitors via mutant SR-BI, dose response, mechanism study for SR-BI HDL uptake inhibitor project, cell-based, C384S mutant, scintillation, dry powder (AID 624010)
Conditions: CHO ldlA C384S mSR-BI, [3H]CE-HDL uptake
How it was run: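 Assay system: CHO cells without LDL receptor, expressing C384S mutant mouse SR-BI. Medium: Ham's F12K with 0.5% fatty-acid-free BSA and 0.5% DMSO. Probe or stimulus: [3H]CE-HDL. Incubation: 1 h compound preincubation, then 2 h HDL uptake, 37 °C. Measured by: scintillation counting of [3H] label. Control set: unlabeled HDL excess (40-fold) and no-compound wells.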

Chain of Scavenger receptor class B member 1 (Mus musculus) (Q61009 whole entry C384S): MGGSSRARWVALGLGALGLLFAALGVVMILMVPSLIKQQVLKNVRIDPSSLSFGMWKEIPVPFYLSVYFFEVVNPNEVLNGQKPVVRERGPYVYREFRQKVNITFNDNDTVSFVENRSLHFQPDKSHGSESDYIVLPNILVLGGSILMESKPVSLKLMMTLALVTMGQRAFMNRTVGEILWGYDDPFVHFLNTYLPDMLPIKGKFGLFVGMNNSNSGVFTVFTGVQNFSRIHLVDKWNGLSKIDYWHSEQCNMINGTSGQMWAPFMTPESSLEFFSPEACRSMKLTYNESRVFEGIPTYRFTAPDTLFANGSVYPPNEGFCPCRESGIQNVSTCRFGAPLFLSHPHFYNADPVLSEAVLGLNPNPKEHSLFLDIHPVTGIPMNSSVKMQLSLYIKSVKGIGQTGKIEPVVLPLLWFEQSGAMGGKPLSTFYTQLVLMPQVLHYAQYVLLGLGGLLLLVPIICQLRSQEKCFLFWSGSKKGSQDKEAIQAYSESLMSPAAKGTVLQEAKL

- AC50: 0.5 µM
Structure (SMILES): CC(C)NC(=O)Nc1ccc2c(c1)C(=O)N([C@H](C)CO)C[C@@H](C)[C@H](CN(C)S(=O)(=O)c1ccc(Cl)cc1)O2
